For test [1], the target named is T1, Adenosine receptor A3 (Homo sapiens, UniProt P0DMS8).
T1 sequence (P0DMS8 whole entry): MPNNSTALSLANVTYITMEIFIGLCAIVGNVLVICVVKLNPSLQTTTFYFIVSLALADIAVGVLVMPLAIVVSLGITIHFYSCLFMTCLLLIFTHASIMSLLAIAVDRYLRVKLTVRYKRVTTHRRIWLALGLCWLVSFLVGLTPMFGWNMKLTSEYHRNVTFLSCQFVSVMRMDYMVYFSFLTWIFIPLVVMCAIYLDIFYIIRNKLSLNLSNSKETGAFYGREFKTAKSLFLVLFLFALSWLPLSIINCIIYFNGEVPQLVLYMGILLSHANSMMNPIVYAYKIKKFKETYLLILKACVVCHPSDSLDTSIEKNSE
Nature of the test: (§1) Displacement of [125I]AB-MECA from human adenosine A3 receptor expressed in CHO cells by scintillation counting. In kind it is cell-based. In short, it runs like this: (§2)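 hA3-CHO membranes (50 µg protein) with 0.5 nM [125I]AB-MECA in 50 mM Tris-HCl, 10 mM MgCl2, 1 mM EDTA, pH 7.4; six to eight ligand concentrations; 120 min at 4 °C. Nonspecific binding: 1 µM AB-MECA. GF/B filtration. Ki by Cheng–Prusoff, means of four assays in duplicate.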

Test [2] deals with T2, Adenosine receptor A1 (Homo sapiens) (UniProt P30542).
T2 sequence (whole entry): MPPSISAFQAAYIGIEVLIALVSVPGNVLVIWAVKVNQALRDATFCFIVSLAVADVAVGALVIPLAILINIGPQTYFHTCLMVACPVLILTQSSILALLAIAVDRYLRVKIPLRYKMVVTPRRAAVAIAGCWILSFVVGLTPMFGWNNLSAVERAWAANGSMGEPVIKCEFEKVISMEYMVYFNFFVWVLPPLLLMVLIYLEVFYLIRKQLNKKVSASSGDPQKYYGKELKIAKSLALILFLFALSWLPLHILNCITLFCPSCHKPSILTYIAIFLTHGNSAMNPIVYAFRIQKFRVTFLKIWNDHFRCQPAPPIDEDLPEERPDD
The test can be described thus: Displacement of [3H]DPCPX from human adenosine A1 receptor expressed in CHO cells at 1 uM by scintillation counting. The test is classed as cell-based. In short, it runs like this: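 hA1-CHO membranes (50 µg protein) with 1 nM [³H]DPCPX in 50 mM Tris-HCl pH 7.4, 120 min at 25 °C; nonspecific binding with 10 µM CHA. GF/B filtration. Ki from six to eight concentrations via Cheng–Prusoff (four duplicate assays); or % inhibition at 1 µM.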

The target of test [3] is Adenosine receptor A2a (Homo sapiens, UniProt P29274). Nature of the test: Displacement of [3H]ZM241385 from human adenosine A2A receptor expressed in CHO cells at 1 uM by scintillation counting. The test is classed as cell-based. The essentials:
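hA2A-CHO membranes (50 µg protein) with 1 nM [³H]ZM241385 in 50 mM Tris-HCl, 10 mM MgCl2, pH 7.4; 60 min at 4 °C; nonspecific binding with 1 µM ZM241385. GF/B filtration. Ki from six to eight concentrations via Cheng–Prusoff; or % inhibition at 1 µM.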
In general terms: Loss of bound radioactivity is the signal in a displacement assay; it reports binding, not function.

Test [4] concerns the target T3, Adenosine receptor A2b (Homo sapiens) (UniProt P29275).
T3 sequence (whole entry): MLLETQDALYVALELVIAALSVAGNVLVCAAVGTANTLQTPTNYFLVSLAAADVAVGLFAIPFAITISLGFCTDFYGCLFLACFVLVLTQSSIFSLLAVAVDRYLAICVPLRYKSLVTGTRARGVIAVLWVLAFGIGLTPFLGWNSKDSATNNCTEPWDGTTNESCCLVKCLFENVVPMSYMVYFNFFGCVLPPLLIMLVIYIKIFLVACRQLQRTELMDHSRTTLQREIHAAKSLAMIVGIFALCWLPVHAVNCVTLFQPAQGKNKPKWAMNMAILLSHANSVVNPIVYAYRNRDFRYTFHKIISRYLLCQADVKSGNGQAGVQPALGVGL
Nature of the test: Antagonist activity at human adenosine A2B receptor expressed in CHO cells assessed as inhibition of NECA-induced cAMP accumulation at 1 uM. In kind it is functional, cell-based. The essentials: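 Whole hA2B-CHO cells (1 × 10⁶/assay) in buffered saline, pH 7.4, with 2 IU/ml adenosine deaminase and Ro 20-1724; preincubated 10 min at 37 °C. Stimulated with 200 nM NECA; compound at 1 µM. Stopped with cold 6% TCA, ether-extracted; cAMP by [³H]cAMP competition protein binding; % inhibition reported.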

For test [5], the target named is T4, Adenosine receptor A3 (Rattus norvegicus) (UniProt P28647).
T4 sequence (whole entry): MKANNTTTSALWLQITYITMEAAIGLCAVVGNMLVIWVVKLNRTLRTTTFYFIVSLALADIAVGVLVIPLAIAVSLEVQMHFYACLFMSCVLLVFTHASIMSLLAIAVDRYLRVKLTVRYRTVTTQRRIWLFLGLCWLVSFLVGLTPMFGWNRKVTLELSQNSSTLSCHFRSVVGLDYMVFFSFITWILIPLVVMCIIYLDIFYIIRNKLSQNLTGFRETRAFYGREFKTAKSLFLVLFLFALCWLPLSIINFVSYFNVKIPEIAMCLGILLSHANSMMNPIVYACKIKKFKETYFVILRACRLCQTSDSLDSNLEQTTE
Nature of the test: Displacement of [125I]AB-MECA from rat adenosine A3 receptor expressed in HEK293 cells at 1 uM by scintillation counting. In kind it is cell-based. In short, it runs like this: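 rA3-HEK293 membranes (10 µg protein) with 0.5 nM [125I]AB-MECA in Tris-HCl/MgCl2/EDTA buffer pH 7.4; 120 min at 25 °C; GF/B filtration and scintillation counting; percent inhibition at 1 µM test compound.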

Test [6] has as its target T1, Adenosine receptor A3. Nature of the test: Antagonist activity at human adenosine A3 receptor expressed in CHO cells assessed as inhibition of CI-IB-MECA-mediated inhibition of cAMP accumulation by competition protein binding assay. In kind it is functional, cell-based. The essentials:
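hA3-CHO cells (1 × 10⁶/assay) preincubated 10 min at 37 °C in buffered saline pH 7.4 with adenosine deaminase (2 IU/ml) and Ro 20-1724. cAMP inhibited by 100 nM Cl-IB-MECA; antagonist 1 nM–1 µM. TCA stop, ether extraction, cAMP by [³H]cAMP/adrenal binding-protein competition. IC50 as mean of four experiments.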

In test [7] the target is T5, Adenosine receptor A3 (Homo sapiens) (UniProt P0DMS8).
T5 sequence (whole entry): T1 sequence (P0DMS8 whole entry)
The description is as §1. In kind it is cell-based. Also on record: concentration or dose not given beside the values. The settings on record: concentration not given here. In short, it runs like this: as §2

Each structure is given as a SMILES string.

Chain of Adenosine receptor A2a (P29274 whole entry): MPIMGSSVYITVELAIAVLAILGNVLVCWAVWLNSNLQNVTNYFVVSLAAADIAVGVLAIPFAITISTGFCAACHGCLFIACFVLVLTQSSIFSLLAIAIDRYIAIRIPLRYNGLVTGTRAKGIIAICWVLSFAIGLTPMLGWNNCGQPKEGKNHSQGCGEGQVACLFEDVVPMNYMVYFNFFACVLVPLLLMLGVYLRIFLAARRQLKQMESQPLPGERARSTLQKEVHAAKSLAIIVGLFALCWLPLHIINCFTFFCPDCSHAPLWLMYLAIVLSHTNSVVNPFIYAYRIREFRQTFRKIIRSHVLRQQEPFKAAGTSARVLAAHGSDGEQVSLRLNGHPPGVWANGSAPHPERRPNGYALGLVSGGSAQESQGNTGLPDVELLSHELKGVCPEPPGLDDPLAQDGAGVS

`O=C(Nc1nc2ccccc2c2cn(-c3ccccc3)nc12)c1cnccn1` showed a Ki in test [1] of 65 nM. In addition, the inhibition turned out to be 6% in test [2], 6% in test [3] and 2% in test [4].
In turn, `O=C(Nc1nc2ccccc2c2cn(-c3ccccc3)nc12)c1ncccn1` had an inhibition constant (Ki) in test [1] of 945 nM. Moreover, the inhibition in test [2] stood at 6%; in test [3] it was 2%; in test [4], 1%.
In turn, `O=C(Nc1nc2ccccc2c2cn(-c3ccc(Cl)cc3)nc12)c1ccco1` returned a Ki in test [1] of 11.5 nM. In addition, the inhibition amounted to 11% in test [5], 17% in test [2], 1% in test [3] and 2% in test [4]. Further, in test [6], the concentration for half-maximal inhibition (IC50) was determined as 83 nM.
Consider `O=C(Nc1nc2ccccc2c2cn(-c3ccccc3)nc12)c1ccncc1`, for which the affinity in test [1] corresponds to a Ki of 5 nM. In addition, the inhibition in test [5] was found to be 26%; in test [2] it was 8%; in test [3], 1%; in test [4] it was 1%. Moreover, the half-inhibitory concentration (IC50) in test [6] was found to be 41 nM.
In turn, `Cc1ccc(-n2cc3c(n2)c(NC(=O)c2ccccc2)nc2ccccc23)cc1` came in with an inhibition in test [3] of 26%.
Turning to `Nc1nc2ccccc2c2cn(-c3ccc(C(F)(F)F)cc3)nc12`, the inhibition turned out to be 11% in test [7], 1% in test [2], 1% in test [3] and 11% in test [4].
In the case of `O=C(Nc1nc2ccccc2c2cn(-c3ccccc3)nc12)c1ccco1`, in test [1], the affinity, expressed as Ki, was 3.4 nM. Moreover, the inhibition in test [5] turned out to be 29%; in test [2], 34%; in test [3], 20%; in test [4] it was 3%. Also, the IC50 in test [6] amounted to 21 nM.
In test [1], `O=C(Nc1nc2ccccc2c2cn(-c3ccccc3)nc12)c1ccc(C(F)(F)F)cc1` gave an inhibition constant (Ki) of 415 nM. Moreover, the inhibition came out at 10% in test [2], 3% in test [3] and 4% in test [4].
In test [1], `Cc1ccc(C(=O)Nc2nc3ccccc3c3cn(-c4ccccc4)nc23)cc1` displayed a Ki of 11.5 nM. The inhibition in test [5] came to 7%; in test [2], 6%; in test [3], 1%; in test [4], 38%. Besides, the IC50 in test [6] came out at 54 nM.
As to `O=C(Nc1nc2ccccc2c2cn(-c3ccccc3)nc12)c1ccncn1`, in test [1], the Ki was determined as 210 nM. Moreover, the inhibition in test [2] amounted to 9%; in test [3] it was 6%; in test [4], 3%.
In test [1], `O=C(Nc1nc2ccccc2c2cn(-c3ccc(Cl)cc3)nc12)c1ccncc1` gave a Ki of 24.7 nM. In addition, the inhibition in test [5] was 21%; in test [2], 4%; in test [3] it was 2%; in test [4] it was 3%. The IC50 in test [6] was 145 nM.
`O=C(Nc1nc2ccccc2c2cn(-c3cccc(C(F)(F)F)c3)nc12)c1ccccc1` had an inhibition constant (Ki) in test [1] of 52 nM. Besides, the values for the inhibition in test [2], in test [3] and in test [4] were 13%, 1% and 3%, respectively.
The like results for `O=C(Nc1nc2ccccc2c2cn(-c3ccccc3)nc12)c1cccc(C(F)(F)F)c1` were, in that order, 60 nM, 23%, 1% and 2%.
For `O=C(c1ccccc1)N(C(=O)c1ccccc1)c1nc2ccccc2c2cn(-c3ccccc3)nc12`, the inhibition in test [2] and in test [3] was 0% throughout.
For `O=C(Nc1nc2ccccc2c2cn(-c3ccc(C(F)(F)F)cc3)nc12)c1ccccc1`, affinity in test [1] was put at a Ki of 140 nM. Also, the results for the inhibition in test [2], in test [3] and in test [4] were 10%, 1% and 3%, respectively.
For `O=c1[nH]c2ccccc2c2cn(-c3ccc(C(F)(F)F)cc3)nc12` the same measures were 480 nM, 6%, 10% and 5%.
`O=C(Nc1nc2ccccc2c2cn(-c3ccccc3)nc12)c1cccnc1` yielded an inhibitory constant (Ki) in test [1] of 10.5 nM. In addition, the inhibition is 27% in test [5], 26% in test [2], 1% in test [3] and 1% in test [4]. The IC50 in test [6] is 76 nM.
In the case of `Nc1nc2ccccc2c2cn(-c3cccc(C(F)(F)F)c3)nc12`, the inhibition was determined as 30% in test [7], 6% in test [2], 7% in test [3] and 4% in test [4].
Consider `O=C(Nc1nc2ccccc2c2cn(-c3ccccc3)nc12)c1ccccn1`, for which the Ki in test [1] was determined as 15.5 nM. Further, the inhibition worked out at 23% in test [5], 3% in test [2], 9% in test [3] and 15% in test [4]. Further, in test [6], the IC50 came to 107 nM.
As to `O=C(Nc1nc2ccccc2c2cn(-c3ccccc3)nc12)c1ccsc1`, in test [1], the affinity corresponds to a Ki of 40 nM. The inhibition in test [2] worked out at 1%; in test [3] it was 2%; in test [4], 2%.
Consider `Cc1cccc(C(=O)Nc2nc3ccccc3c3cn(-c4ccccc4)nc23)c1`, for which the affinity in test [1], expressed as Ki, was 6.3 nM. Further, the inhibition in test [5] is 5%; in test [2], 20%; in test [3], 1%; in test [4], 35%. Moreover, the 50% inhibitory concentration (IC50) in test [6] was 26 nM.
On to `O=C(Nc1nc2ccccc2c2cn(-c3ccccc3)nc12)c1ccoc1`, for which affinity in test [1] was put at a Ki of 50 nM. Moreover, the inhibition in test [2] stood at 9%; in test [3] it was 2%; in test [4], 5%.
Turning to `O=C(Nc1nc2ccccc2c2cn(-c3ccccc3)nc12)c1cccs1`, in test [1], the Ki was 50 nM. Moreover, the inhibition in test [2] turned out to be 45%; in test [3], 1%; in test [4] it was 6%.
The like results for `O=C(Nc1nc2ccccc2c2cn(-c3ccccc3)nc12)c1cscn1` were, in that order, 60 nM, 12%, 1% and 2%.
Compound `O=C(Nc1nc2ccccc2c2cn(-c3ccccc3)nc12)c1ccccc1` had a Ki in test [1] of 2 nM. Moreover, the inhibition in test [2] and in test [3] was 0% in each case.

What is called Ki is a measure of affinity in units of concentration, obtained from inhibition or displacement. By inhibition is commonly meant the relative decrease from the control value, in per cent. One may read the IC50 as the concentration at which inhibition is half-maximal.

Values taken from ChEMBL document CHEMBL1152204, “Novel potent and highly selective human A(3) adenosine receptor antagonists belonging to the 4-amido-2-arylpyrazolo[3,4-c]quinoline series: molecular docking analysis and pharmacological studies” (Bioorg Med Chem, 2009).
